Among the data in PubChem BioAssay AID2445 (The Scripps Research Institute Molecular Screening Center, 2010) are activation values, retold here.

Among all 320,000 compounds or so, about 200 (0.062%) were called active.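 Rule for the calls: active = activation above that plate's cutoff, the mean activation of tested compounds plus 3 SD (cut at about 6.6% in these data, passing the limit was not always enough); inactive = the rest.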 The entries come from a sample that favours actives as a whole.

Chain of Oxytocin receptor (Homo sapiens) (P30559 whole entry, looked up): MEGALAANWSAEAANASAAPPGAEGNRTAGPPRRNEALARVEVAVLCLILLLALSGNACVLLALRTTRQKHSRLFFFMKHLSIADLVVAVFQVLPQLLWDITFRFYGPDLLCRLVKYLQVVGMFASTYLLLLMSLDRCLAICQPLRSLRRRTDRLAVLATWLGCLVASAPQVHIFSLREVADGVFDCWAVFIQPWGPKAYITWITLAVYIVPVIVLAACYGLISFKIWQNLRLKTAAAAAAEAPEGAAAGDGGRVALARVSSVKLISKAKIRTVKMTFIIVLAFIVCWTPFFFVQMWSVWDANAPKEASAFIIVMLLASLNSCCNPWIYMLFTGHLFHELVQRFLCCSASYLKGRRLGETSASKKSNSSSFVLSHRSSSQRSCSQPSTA

The test concerns the target Oxytocin receptor (Homo sapiens) (UniProt P30559). Put plainly: human OXTR potentiators, primary screen, fluorescence, CHO-OTR cells, Fluo-8 calcium (AID 2445).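 Note: 100% uses oxytocin at 75 nM as the full agonist control.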 The following applies: Fluo-8 calcium fluorescence, potentiator mode, at 3 µM, active compounds read high, 0% = oxytocin EC15, 100% = EC100. A digest of the protocol:
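assay system = CHO-OTR cells, human receptor | schedule = compound 6 min at room temperature before oxytocin, 100 s read | detection = Fluo-8 intracellular calcium fluorescence, ex 470-495, em 515-575 nm | evaluation = normalized max/min fluorescence ratio, % activation | control set = EC15 oxytocin alone as 0%, 75 nM oxytocin (EC100) as 100%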
In the case of `CSc1cccc(NC(=O)CSc2ccccc2)c1`, the activation is -15.7% (inactive). For `[O-][n+]1ccc(OCc2ccccc2)cc1`, the activation was -0.76% (inactive). The figure for `O=C1CC(c2c(F)cccc2Cl)C(n2cncn2)C(O)=C1C1NCCc2ccccc21` (configuration not stated) is 2.91% (inactive). In the case of `CCS(=O)(=O)n1nc(-c2ccccc2)nc1SCc1ccccc1`, the activation is 0.8% (inactive). As for `Cc1c(Cl)cccc1NC(=O)[C@@]1(CC(=O)O)CC(/C=C/c2ccccc2)=NO1`, the figure is -10.7% (inactive); as for `CCOc1ccc(C(=O)Nc2cc(Cl)ccc2-n2cncn2)cc1OC`, 3.32% (inactive); as for `O=C(NCc1ccc(Cl)cc1)C(=O)NCC1CCCN1S(=O)(=O)c1cccs1` (configuration not stated), -5.47% (inactive). Regarding `CCOC(=O)N1CCN(Cc2oc(CO)cc(=O)c2O)CC1`, the activation was -9.68% (inactive). As for `COc1ccc(Cl)cc1NC(=O)CN(C)C(=O)CCCc1c[nH]c2ccccc12`, the activation is -8.97% (inactive). The figure for `COc1ccc(OCC(=O)Nc2nnc(-c3ccco3)s2)cc1` is -4.78% (inactive); for `COCCN(C(=S)Nc1cccc(Cl)c1C)C(C)c1ccco1` (configuration not stated) it is 2.23% (inactive); for `C=CCOC(=O)C1=C[C@@H](c2ccc3c(c2)OCO3)C[C@@H](OCCCCO)O1` it is -0.78% (inactive).

As for `Cc1noc(/C=C/c2ccco2)c1S(=O)(=O)N1CCC(C(=O)Nc2ccc(Cl)cn2)CC1`, the activation was -2.32% (inactive). On to `CCc1nn(CCCC(=O)NCc2ccc(C)cc2)c(=O)c2cc3occc3n12`, for which the activation is -17.3% (inactive). The figure for `Cc1ccc(-c2nnc(-n3nnc4ccccc43)c3ccccc23)cc1` is -11.2% (inactive); for `Cc1ccc(CNC(=O)CCN2C(=O)[C@@H]3Cc4ccccc4CN3C2=O)cc1` it is -7.86% (inactive). Take `Cc1ccc(S(=O)(=O)NC2(C(F)(F)F)NC(=O)N(CCc3ccccc3)C2=O)cc1` (configuration not stated): the activation was -18.6% (inactive). As for `C=CCNC(=O)COC(=O)CNC(=O)c1cc(Cl)cc([N+](=O)[O-])c1`, the figure is 6.81% (inactive). As to `Cc1nc2cc(NCc3cccs3)ccc2n1C`, the activation is -14.8% (inactive). The figure for `CCOc1ccccc1Nc1nnc(SCC(=O)NCC2CCCO2)s1` (configuration not stated) is 0.07% (inactive). `COc1cc(OC)c(C(=O)OC(C)C(=O)Nc2cc(C(F)(F)F)ccc2Cl)cc1OC` (configuration not stated): the activation is -8.37% (inactive). For the molecule `CCOC(=O)C1=C(N)N2C(=O)C(C)SC2=C(C(=O)OCC)C1c1cc(OC)c(OC)c(OC)c1` (configuration not stated), the activation was 3.06% (inactive).

For the molecule `Cc1nc(CNS(=O)(=O)c2ccc(Oc3ccccc3)cc2)cs1`, the activation was -14.3% (inactive).

For `COc1ccc(NC(=O)CC(NC(C)c2ccccc2)C(=O)O)cc1` (configuration not stated), the activation is 1.93% (inactive). As for `Cc1cccn2c(=O)nc(SCC(=O)NCc3ccccc3Cl)nc12`, the figure is -9.43% (inactive). As for `O=C(NC(=S)Nc1ccccc1N1CCCCC1)c1ccc(F)cc1`, the figure is 25.2% (active); as for `N#Cc1c(NC(=O)C2CCCO2)sc2c1CCCCC2` (configuration not stated), -9.34% (inactive); as for `O=C(C1CCN(C2CCN(Cc3cccc4c3OCO4)CC2)CC1)N1CCOCC1`, -0.07% (inactive).

Regarding `CNc1nnc(-c2ccco2)s1`, the activation is 11.7% (active). Regarding `Cc1ccc(-n2ncc3c2CC(C)(C)CC3NC(=O)CCc2cnn(C)c2)cc1` (configuration not stated), the activation is -3.78% (inactive). With `Cc1cc(C)cc(N(CCC#N)C(=O)CN2C(=O)NC3(CCCC3)C2=O)c1`, the activation was -5.16% (inactive). The figure for `O=C(Oc1ccc(-c2nnco2)cc1)c1ccc(F)c(S(=O)(=O)N2CCOCC2)c1` is -5.86% (inactive).

In the case of `CC1CCCC(NC(=O)CSc2nccn2C)C1C` (configuration not stated), the activation was -21.1% (inactive).

For the molecule `Cc1cccc(N2CCN(C(=O)CN(C)S(=O)(=O)c3ccc4c(c3)CCC(=O)N4)CC2)c1C`, the activation is -9.67% (inactive). The figure for `COc1ccccc1C(=O)NC(=S)Nc1ccccc1N1CCCCC1` is -5.57% (inactive); for `COc1cc2c(cc1OC)C(c1ccc(C)o1)CC(=O)N2` (configuration not stated) it is 6.71% (active); for `CC(C)N1C(=S)SC(C)(C)C1n1oc(=O)n(-c2ccc(Cl)c(Cl)c2)c1=O` (configuration not stated) it is -15.1% (inactive). The figure for `CCCCCCNS(=O)(=O)c1ccccc1Br` is -3.1% (inactive). As for `O=C(COc1ncnc2c(Cl)cc(Cl)cc12)N1CCN(S(=O)(=O)c2ccccc2)CC1`, the activation was -0.15% (inactive). As to `CC(C)CN(C(=O)CSc1ncnc2sccc12)C1CCS(=O)(=O)C1` (configuration not stated), the activation was -5.65% (inactive). As for `COc1ccc(C[C@H]2CN3C(=NC[C@H]3C)N2CCNC(=O)CCC2CCCCC2)cc1`, the figure is 3.05% (inactive); as for `COc1cccc(NC(=O)CSc2nnc(Cc3ccc(OC)c(OC)c3)o2)c1`, -7.75% (inactive). Regarding `COc1cc(/C=C2\SC(=O)NC2=O)ccc1OCc1ccc(Cl)nc1`, the activation was -15.2% (inactive). As to `Cc1ccc(S(=O)(=O)N(C)c2ccc(OCC(=O)OCc3ccc(C#N)cc3)cc2)cc1`, the activation was -6.02% (inactive).

Consider `COC(=O)c1ccc(C2CC(=O)Nc3cc(OC)c(OC)cc32)cc1` (configuration not stated), for which the activation was -2.55% (inactive).

Turning to `CC(C)N(Cc1ccccc1)C(=O)COC(=O)c1cnccn1`, the activation was -12.7% (inactive). Take `COC(=O)C1CCN(C(=O)COC(=O)c2cc(S(=O)(=O)N3CCOCC3)ccc2C)CC1`: the activation was -5.03% (inactive). In the case of `COc1ccccc1CSc1ncc(-c2ccc([N+](=O)[O-])cc2)[nH]1`, the activation was -15.7% (inactive). As for `Cc1ccccc1Cn1c2ccccc2c2cnn(CC(=O)NCc3ccco3)c(=O)c21`, the activation was 1.81% (inactive).

As for `CSc1ncccc1C(=O)OCc1ccc(Br)cc1`, the activation was -14.7% (inactive). The figure for `Cc1ccc(N2C(=O)CN=C2Nc2nc(C)cc(C)n2)cc1` is -1.27% (inactive); for `Cc1ccccc1CCN(CC(=O)NC1CCCCC1)C(=O)c1csnn1` it is -12.1% (inactive); for `CCCCCCSc1ccc(-c2nc3ccc(Cl)cn3c2NCc2ccccc2)cc1` it is -4.96% (inactive). Consider `CCOC(=O)[C@H]1[C@H]2COc3cc(OC)ccc3[C@@H]2N2C(=O)N(c3ccc(Br)cc3)C(=O)[C@@]12C`, for which the activation was -10.7% (inactive). The figure for `CCc1cc2c(SCC(=O)Nc3ncc(Cl)c(C)c3Cl)ncnc2s1` is -3.54% (inactive); for `CCCCn1c(N)c(N2CCOCC2)c(=O)n(CC(=O)NCCc2ccccc2)c1=O` it is 14.8% (active).

Consider `O=C(NCCc1ccccn1)c1cc(C(=O)C2CCCCC2)c[nH]1`, for which the activation was -8.37% (inactive).

For the molecule `COC(=O)CSc1snnc1-c1ccc(Cl)c(Cl)c1`, the activation was -15.7% (inactive). With `Cc1cc(C)cc(NC(=O)CN2C(=O)c3ccccc3C2=O)c1`, the activation was -3.2% (inactive). For `CC(CNC(=O)c1ccc(N)cc1)NC(=O)c1ccc(N)cc1` (configuration not stated), the activation was -7.37% (inactive).

For the molecule `Cc1ccc2nc(NC(=O)C3CSC4(C)CCC(=O)N34)sc2c1` (configuration not stated), the activation was -1.9% (inactive).

Consider `CCOc1ccccc1NC(=O)CCc1nnc2ccc(NCc3ccco3)nn12`, for which the activation was 0.12% (inactive).

For `COc1cc2c(cc1OC)C(=O)NCC(C)(C)O2`, the activation was 0.49% (inactive). Regarding `Cc1noc(C)c1NC(=O)Nc1ccc2c(c1)C(=O)N([C@H](C)CO)C[C@H](C)[C@@H](CN(C)C(=O)Nc1ccccc1)O2`, the activation is -1.66% (inactive). Regarding `O=C(CN(Cc1ccccc1)C(=O)CCC(=O)Nc1ccccn1)NCCc1ccccc1`, the activation was -8.23% (inactive). The figure for `O=C(COC(=O)c1cc(S(=O)(=O)N2CCOCC2)ccc1Cl)NCCc1ccccc1` is -5.23% (inactive); for `Cc1ccc2c(c1)C(O)(CC(=O)c1cccc(-n3cccc3)c1)C(=O)N2` (configuration not stated) it is -5.12% (inactive); for `NC(=O)C1CC(=O)N(c2ccc(OCC(=O)NCc3ccccc3)cc2)C1` (configuration not stated) it is 2.9% (inactive). Consider `Cc1ccc(N/N=C2\COC(C)(C)CC2=O)cc1`, for which the activation is -4.26% (inactive). In the case of `CCCOc1ccccc1C1CC(=O)Nc2cc3c(cc21)OCO3` (configuration not stated), the activation is -15.5% (inactive). As for `Cc1ccc(S(=O)(=O)N(CCCN(C)C)Cc2ccc3c(c2)OCO3)cc1`, the figure is -1.86% (inactive).

With `CN1C(=O)[C@H]2[C@@H](C3CC3)N3C(=O)CN(Cc4ccccc4)C(=O)[C@@]3(C)[C@H]2C1=O`, the activation was -2.37% (inactive). Consider `CCOc1ccc(-c2c(C)n([O-])c3c([n+]2=O)CCCC3)cc1`, for which the activation is -2.39% (inactive). Turning to `CCO[C@H]1OC(C(=O)Nc2ccccc2)=C[C@@H](C2CC2)[C@@H]1CCCO`, the activation is -3.89% (inactive). The figure for `CC(C)CCn1c(CN(C)Cc2ccccc2)nc2c1c(=O)n(C)c(=O)n2C` is -2.79% (inactive); for `CCc1ccc(C(=O)NC(=S)Nc2ccccc2N2CCOCC2)cc1` it is -6.63% (inactive); for `O=C(Nc1nc(-c2ccco2)c(-c2ccco2)s1)c1ccco1` it is -4.21% (inactive). The figure for `Cc1ccsc1CNn1cnnc1SCc1ccccc1F` is -4.45% (inactive); for `Nc1cc(OC(=O)c2ccccc2Br)nn1S(=O)(=O)c1ccccc1` it is -18.3% (inactive); for `COc1cc(NC(=O)COC(=O)c2ccc([N+](=O)[O-])s2)cc(OC)c1OC` it is -5.07% (inactive). In the case of `CC(=O)N/C(=N/c1nc(C)cc(C)n1)Nc1ccc(F)cc1F`, the activation is 2.96% (inactive). As for `Cn1cccc1C(=O)N1CCc2ccccc2C1`, the figure is -4.4% (inactive). Regarding `O=C(NCc1ccccc1)C1CCN(C(=O)Cc2ccccc2)CC1`, the activation is -0.95% (inactive). The figure for `COc1cccc(N2CCN(c3ccc4nnc(CCC(=O)N5CCN(C)CC5)n4n3)CC2)c1` is -0.01% (inactive); for `O=C(Cn1cc(C(F)(F)F)ccc1=O)Nc1ccc2c(c1)OCCO2` it is 2.63% (inactive); for `CCOc1ccc(CNC(=O)CCC(=O)N2CCSc3ccccc32)cc1` it is -5.95% (inactive). The figure for `Cc1c(-c2nn(C)c(=O)c3ccccc23)oc2ccc(F)cc2c1=O` is -8.96% (inactive).
